Laboratory results taken from ChEMBL document CHEMBL3046504, “Synthesis and antifungal activity of beta-trifluoroalkyl aminovinyl ketone derivatives” (J Agric Food Chem, 2009).
Active and inactive are the calls of the source. The rule behind the calls is not given here.

Assays:
[1] = tested on: Botrytis cinerea; assay: Antifungal activity against Botryotinia fuckeliana isolate Bcl16 assessed as radial growth inhibition at 10 to 100 uM; type: functional, organism-based
How it was run: (§1)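 Initial screen on PDA plates (10 mL) amended with 10 or 100 μM compound, added from DMSO stocks (DMSO not exceeding 0.001% v/v) to warm (50 °C) sterile medium before pouring. Radial growth was compared with growth on unamended medium. Error bars are standard deviation.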

[2] = tested on: Alternaria alternata; assay: Antifungal activity against Alternaria alternata assessed as radial growth inhibition at 100 uM; type: functional; conditions: read-out: GI; how it was run: as §1
[3] = tested on: Solanum lycopersicum; assay: Phytotoxicity against Solanum lycopersicum (tomato) leaves; type: organism-based; conditions: in vivo
[4] = tested on: Rhizoctonia solani; assay: Antifungal activity against Rhizoctonia solani assessed as radial growth inhibition at 10 to 100 uM; type: functional, organism-based; how it was run: as §1
[5] = tested on: Medicago sativa; assay: Phytotoxicity against Medicago sativa (alfalfa) assessed as seed germination; type: organism-based; conditions: in vivo
[6] = tested on: Pythium aphanidermatum; assay: Antifungal activity against Pythium aphanidermatum assessed as radial growth inhibition at 10 to 100 uM; type: functional, organism-based; how it was run: as §1
[7] = tested on: Sclerotinia sclerotiorum; assay: Antifungal activity against Sclerotinia sclerotiorum isolate 1980 assessed as radial growth inhibition during advanced test phase at 10 to 50 uM at 17 degC measured after 48 hr; type: functional, organism-based
How it was run: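 S. sclerotiorum isolate 1980 was grown on PDA amended with compound across 0-50 μM, added from DMSO stock (≤0.001% v/v final) to 50 °C medium. Plates were incubated at 17 °C for 48 h, then radial growth was measured against unamended controls.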

[8] = tested on: Botrytis cinerea; assay: Antifungal activity against Botryotinia fuckeliana isolate Bcl16 assessed as radial growth inhibition during advanced test phase at 10 to 50 uM at 22 degC measured after 48 hr; type: functional, organism-based
How it was run: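 B. cinerea isolate BcI16 was grown on PDA amended with compound across 0-50 μM, added from DMSO stock (≤0.001% v/v final) to 50 °C medium. Plates were incubated at 22 °C for 48 h, then radial growth was measured against unamended controls.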

[9] = tested on: Neurospora crassa; assay: Antifungal activity against Neurospora crassa strain 74-OR23-1A assessed as radial growth inhibition at 100 uM; type: functional, organism-based; how it was run: as §1
[10] = tested on: Penicillium digitatum; assay: Antifungal activity against Penicillium digitatum assessed as radial growth inhibition at 100 uM; type: functional; conditions: read-out: GI; how it was run: as §1

| SMILES | growth inhibition (GI) [1] | inhibition of growth at 100 µM [2] | Activity [3] | growth inhibition (GI) [4] | Activity [5] | growth inhibition (GI) [6] | growth inhibition (GI) [7] | growth inhibition (GI) [8] | growth inhibition (GI) [9] | inhibition of growth at 100 µM [10] |
| --- | --- | --- | --- | --- | --- | --- | --- | --- | --- | --- |
| CC(C)(C)OC(=O)Nc1ccc(C(=O)/C=C(\N)C(F)(F)F)cc1 | Active | ≤ 50% | Non-toxic | Active | Non-toxic | Active |  |  |  |  |
| N/C(=C\C(=O)c1ccc(Cl)cc1)C(F)(F)C(F)(F)F | Active | ≤ 50% | Non-toxic | Active | Non-toxic | Active | Active | Active |  |  |
| N/C(=C\C(=O)c1ccc(F)cc1)C(F)(F)F | Active | ≤ 50% | Non-toxic | Active | Non-toxic | Active |  |  | Active |  |
| N#Cc1ccc(C(=O)/C=C(\N)C(F)(F)F)cc1 | Active | ≤ 50% | Non-toxic | Active | Non-toxic | Active |  |  |  |  |
| N/C(=C\C(=O)c1ccc(O)cc1)C(F)(F)F | Active | ≤ 50% | Non-toxic | Active | Non-toxic | Active |  | Active |  |  |
| N/C(=C\C(=O)c1ccc(Cl)cc1)C(F)(F)F | Active | ≤ 50% | Non-toxic | Active | Non-toxic | Active |  | Active | Active | > 50% |
| N/C(=C\C(=O)c1cccc(Br)c1)C(F)(F)F | Active | ≤ 50% | Non-toxic | Active | Non-toxic | Active |  | Active | Active |  |
| N/C(=C\C(=O)c1ccc2ccccc2c1)C(F)(F)F | Active | ≤ 50% | Non-toxic | Active | Non-toxic | Active |  |  |  |  |
| CC(=O)c1ccc(O)cc1 [4-HYDROXYACETOPHENONE] | Active | ≤ 50% | Non-toxic | Active | Non-toxic | Active | Active | Active |  |  |
| CC/C(C(=O)c1ccc(Cl)cc1)=C(/N)C(F)(F)F | Active | ≤ 50% | Non-toxic | Active | Non-toxic | Active |  |  |  |  |
